The target in assay [1] is Human immunodeficiency virus type 1 reverse transcriptase (Human immunodeficiency virus 1) (UniProt Q72547). The assay is described as follows: Inhibition of HIV1 RT.
For assay [2], the target named is Tyrosine-protein kinase Lck (Homo sapiens, UniProt P06239). The experiment in a line: Inhibition of tyrosine kinase p56-lck.
The next assay relates to Priestia megaterium. The experiment in a line: Antibacterial activity against Bacillus megaterium at 50 ug/disk. Format: functional. The conditions noted are these: for zone of inhibition at 50 µg/disc: read-out: IZ. A digest of the protocol: (§1)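 Agar diffusion assay: 50 µg of compound applied per filter disk on seeded agar. The read-out is the inhibition zone, measured in mm from the edge of the filter disk.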

The subject of a further assay is [Chlorella] fusca. The experiment in a line: Antialgal activity against Chlorella fusca at 50 ug/disk. The conditions noted are these: Scenedesmus fuscus; for zone of inhibition at 50 µg/disc: read-out: IZ. Format: functional. A digest of the protocol: as §1
The subject of another assay is Mycotypha microspora. The experiment in a line: Antifungal activity against Mycotypha microspora at 50 ug/disk. Format: functional. A digest of the protocol: as §1
The subject of another assay is Fusarium oxysporum. The experiment in a line: Antifungal activity against Fusarium oxysporum at 50 ug/disk. The format is functional. A digest of the protocol:
as §1

In the next assay the test system is Escherichia coli. The experiment in a line: Antibacterial activity against Escherichia coli at 50 ug/disk. The format is functional. The settings on record: for zone of inhibition at 50 µg/disc: read-out: IZ. A digest of the protocol:
as §1

The test system of a further assay is Microbotryum violaceum. The assay is described as follows: Antifungal activity against Ustilago violacea at 50 ug/disk. The format is functional. A digest of the protocol: as §1
Assay [3] deals with Aspergillus pseudoglaucus. The experiment in a line: Antifungal activity against Eurotium repens at 50 ug/disk. Format: functional. The conditions noted are these: for zone of inhibition at 50 µg/disc: read-out: IZ. A digest of the protocol:
as §1

Active and inactive are the calls of the source. The calls are words filed in the database; no cut-off is given here.

These results are taken from ChEMBL document CHEMBL1144062, “A new tyrosine kinase inhibitor from the marine brown alga Stypopodium zonale” (J Nat Prod, 1999).

Take `COc1cc(C)c(O)c(C[C@]2(C)[C@H]3CCC(=C(C)C)[C@@H](CCC(=O)O)[C@]3(C)CC[C@H]2C)c1` [ATOMARIC ACID]: the outcome (in [1]; in the assay with Mycotypha microspora; in the assay on Fusarium oxysporum; in the assay with Microbotryum violaceum; in [3]) was inactive. In assay [2], this compound showed an IC50 of 208 µM. Further, the zone of inhibition at 50 µg/disc with Priestia megaterium turned out to be 1 mm; in assay [Chlorella] fusca it was 5 mm; in the assay with Escherichia coli it was 1 mm.
As to `CCOC(=O)c1ccccc1C(=O)OCC` [DIETHYL PHTHALATE], the zone of inhibition at 50 µg/disc with Priestia megaterium stood at 10 mm; in assay [Chlorella] fusca, 13 mm.
With `Clc1ccc(COC(Cn2ccnc2)c2ccc(Cl)cc2Cl)c(Cl)c1` (stereo unspecified) [MICONAZOLE], the zone of inhibition at 50 µg/disc in assay [Chlorella] fusca turned out to be 4 mm; in the assay on Mycotypha microspora (read-out: IZ), 5 mm; in the assay with Fusarium oxysporum (read-out: IZ), 3 mm; in the assay on Microbotryum violaceum (read-out: IZ), 32 mm; in assay [3], 20 mm.
Take `CC1=CC(=O)C=C(C[C@]2(C)[C@H]3CCC(=C(C)C)[C@@H](CCC(=O)O)[C@]3(C)CC[C@H]2C)C1=O` [STYPOQUINONIC ACID]: the outcome (in [1]; in assay [Chlorella] fusca; with Mycotypha microspora; with Fusarium oxysporum; in the assay with Microbotryum violaceum; in assay [3]) was inactive. In addition, the IC50 in [2] was 187 µM. The zone of inhibition at 50 µg/disc with Priestia megaterium and in the assay on Escherichia coli was 1 mm throughout.
Consider `Cc1cc(O)cc2c1O[C@@]1(C)CC[C@@H]3[C@@]4(C)CC[C@H](O)C(C)(C)[C@@H]4CC[C@@]3(C)[C@@H]1C2` [TAONDIOL], for which the result (in assay [1]; in assay [2]; with Priestia megaterium; in [Chlorella] fusca; in the assay on Escherichia coli) was inactive. Further, the zone of inhibition at 50 µg/disc in assay [3] stood at 2 mm.
